Activity calls are given as the source filed them. The calls are words filed in the database; no cut-off is given here.
Experiments:
Sus scrofa [1] = species on record: Sus scrofa; assay: Binding affinity to pig pancreatic lipase type 2 assessed as binding constant at 32 degC measured after 1 min by Stern-Volmer plot analysis
Method in brief: (§1)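 Intrinsic Trp fluorescence titration of PL, 1.1 μM in 0.1 M phosphate buffer with 0.1 M NaCl, pH 7.4, by successive 1 or 2 μL additions of compound. Run at 27, 32 and 37 °C, each in triplicate. Excitation 285 nm, slits 10 nm. Spectrum recorded 1 min after each addition. Intensity at the emission maximum was used for Stern–Volmer plots.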

Sus scrofa [2] = species on record: Sus scrofa; assay: Binding affinity to pig pancreatic lipase type 2 assessed as binding constant at 37 degC measured after 1 min by Stern-Volmer plot analysis; method in brief: as §1
[3] = Competitive inhibition of pig pancreatic lipase type 2 using varying concentrations of p-nitrophenyl butyrate as substrate measured every 1 min for 30 mins by Lineweaver-Burk plot analysis; set-up: species or system Sus scrofa
Method in brief: (§2)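 A405 was read every 1 min for 30 min. Mode of inhibition was from Lineweaver–Burk plots of 1/v0 vs 1/[S]. Ki and K'i were obtained from replots of slope and y-intercept versus inhibitor concentration.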

Sus scrofa [4] = species on record: Sus scrofa; assay: Binding affinity to pig pancreatic lipase type 2 assessed as Stern-Volmer quenching constant at 27 degC measured after 1 min by Stern-Volmer plot analysis; method in brief: as §1
Sus scrofa [5] = species on record: Sus scrofa; assay: Binding affinity to pig pancreatic lipase type 2 assessed as quenching rate constant at 37 degC measured after 1 min by Stern-Volmer plot analysis; method in brief: as §1
Sus scrofa [6] = species on record: Sus scrofa; assay: Binding affinity to pig pancreatic lipase type 2 assessed as bathochromic shift of maximum fluorescence intensity at 37 degC measured after 1 min by fluorescence spectral analysis; method in brief: as §1
Sus scrofa [7] = species on record: Sus scrofa; assay: Binding affinity to pig pancreatic lipase type 2 assessed as decrease in fluorescence intensity at 37 degC measured after 1 min by fluorescence spectral analysis; method in brief: as §1
Sus scrofa [8] = species on record: Sus scrofa; assay: Binding affinity to pig pancreatic lipase type 2 assessed as bathochromic shift of maximum fluorescence intensity at 27 degC measured after 1 min by fluorescence spectral analysis; method in brief: as §1
Sus scrofa [9] = species on record: Sus scrofa; assay: Binding affinity to pig pancreatic lipase type 2 assessed as quenching rate constant at 32 degC measured after 1 min by Stern-Volmer plot analysis; method in brief: as §1
Sus scrofa [10] = species on record: Sus scrofa; assay: Binding affinity to pig pancreatic lipase type 2 assessed as decrease in fluorescence intensity at 27 degC measured after 1 min by fluorescence spectral analysis; method in brief: as §1
Sus scrofa [11] = species on record: Sus scrofa; assay: Binding affinity to pig pancreatic lipase type 2 assessed as binding constant at 27 degC measured after 1 min by Stern-Volmer plot analysis; method in brief: as §1
Sus scrofa [12] = species on record: Sus scrofa; assay: Binding affinity to pig pancreatic lipase type 2 assessed as Stern-Volmer quenching constant at 37 degC measured after 1 min by Stern-Volmer plot analysis; method in brief: as §1
Sus scrofa [13] = species on record: Sus scrofa; assay: Binding affinity to pig pancreatic lipase type 2 assessed as Stern-Volmer quenching constant at 32 degC measured after 1 min by Stern-Volmer plot analysis; method in brief: as §1
Sus scrofa [14] = species on record: Sus scrofa; assay: Binding affinity to pig pancreatic lipase type 2 assessed as decrease in fluorescence intensity at 32 degC measured after 1 min by fluorescence spectral analysis; method in brief: as §1
Sus scrofa [15] = species on record: Sus scrofa; assay: Binding affinity to pig pancreatic lipase type 2 assessed as quenching rate constant at 27 degC measured after 1 min by Stern-Volmer plot analysis; method in brief: as §1
[16] = Inhibition of pig pancreatic lipase type 2 using p-nitrophenyl butyrate as substrate preincubated with enzyme for 10 mins followed by susbtrate addition and measured after 30 mins by spectrophotometric analysis; set-up: species or system Sus scrofa
Method in brief: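 PL (300 U/mL stock, in 50 mM phosphate buffer pH 7.2) was preincubated with compound aliquots (MeOH or MeOH:DMSO 95:5 stocks) for 10 min at 37 °C. p-Nitrophenyl butyrate (3.2 mM stock) was then added and incubated 30 min at 37 °C with shaking, read at 405 nm. Five concentrations per compound, in triplicate. % inhibition was taken from absorbance vs no-compound control, and IC50 by regression.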

Sus scrofa [17] = species on record: Sus scrofa; assay: Binding affinity to pig pancreatic lipase type 2 assessed as bathochromic shift of maximum fluorescence intensity at 32 degC measured after 1 min by fluorescence spectral analysis; method in brief: as §1
[18] = Non-competitive inhibition of pig pancreatic lipase type 2 using varying concentrations of p-nitrophenyl butyrate as substrate measured every 1 min for 30 mins by Lineweaver-Burk plot analysis; set-up: species or system Sus scrofa; method in brief: as §2

SMILES	Ka (Sus scrofa [1])	Ka (Sus scrofa [2])	Ki [3] [µM]	KSV (Sus scrofa [4])	Kq (Sus scrofa [5])	Activity (Sus scrofa [6])	Activity (Sus scrofa [7])	Activity (Sus scrofa [8])	Kq (Sus scrofa [9])	Activity (Sus scrofa [10])	Ka (Sus scrofa [11])	KSV (Sus scrofa [12])	KSV (Sus scrofa [13])	Activity (Sus scrofa [14])	Kq (Sus scrofa [15])	IC50 [16] [µM]	Activity (Sus scrofa [17])	Ki [18] [µM]
COc1ccc(-c2coc3cc(O)ccc3c2=O)cc1 [FORMONONETIN]	0.22 10^4L/mol	0.27 10^4L/mol	640	0.72 10^4L/mol	0.66 10^13L/mol.s	Active	Active	Active	0.64 10^13L/mol.s	Active	0.16 10^4L/mol	1.06 10^4L/mol	1.02 10^4L/mol	Active	0.45 10^13L/mol.s	120	Active	2900
Cc1cc(O)cc2occ(-c3ccc(O)c(O)c3)c(=O)c12	–	–	–	–	–	–	–	–	–	–	–	–	–	–	–	92	–	–
O=c1c(-c2ccc(O)cc2)coc2cc(O)ccc12 [DAIDZEIN]	1.2 10^4L/mol	1.02 10^4L/mol	300	8.95 10^4L/mol	2.57 10^13L/mol.s	Active	Active	Active	3.11 10^13L/mol.s	Active	5.3 10^4L/mol	4.08 10^4L/mol	4.94 10^4L/mol	Active	5.62 10^13L/mol.s	83	Active	630
O=c1c(-c2ccc(O)cc2)coc2cc(O)cc(O)c12 [GENISTEIN]	0.87 10^4L/mol	0.44 10^4L/mol	80	1.88 10^4L/mol	0.67 10^13L/mol.s	Active	Active	Active	0.94 10^13L/mol.s	Active	1.24 10^4L/mol	1.07 10^4L/mol	1.5 10^4L/mol	Active	1.18 10^13L/mol.s	60	Active	–
O=c1c(-c2cc(Br)c(O)c(Br)c2)coc2c(Br)c(O)ccc12	1.99 10^4L/mol	3.21 10^4L/mol	90	0.58 10^4L/mol	0.7 10^13L/mol.s	Active	Active	Active	0.6 10^13L/mol.s	Active	0.32 10^4L/mol	1.11 10^4L/mol	0.96 10^4L/mol	Active	0.36 10^13L/mol.s	63	Active	1200
CC(=O)Oc1ccc2c(=O)c(-c3ccc(OC(C)=O)c(OC(C)=O)c3)coc2c1	–	–	–	–	–	–	–	–	–	–	–	–	–	–	–	122	–	–
COc1ccc(-c2coc3c(O)c(O)ccc3c2=O)cc1	–	–	–	–	–	–	–	–	–	–	–	–	–	–	–	93	–	–
CCCCCCCCCCC[C@@H](C[C@@H]1OC(=O)[C@H]1CCCCCC)OC(=O)[C@H](CC(C)C)NC=O [ORLISTAT]	–	–	–	–	–	–	–	–	–	–	–	–	–	–	–	0.6	–	–
COc1ccc(-c2coc3c(Br)c(O)ccc3c2=O)cc1Br	–	–	–	–	–	–	–	–	–	–	–	–	–	–	–	100	–	–
O=c1c(-c2ccc(O)c(O)c2)coc2cc(O)ccc12	–	–	–	–	–	–	–	–	–	–	–	–	–	–	–	70	–	–
COc1ccc(-c2coc3c(Br)c(O)ccc3c2=O)cc1	8.47 10^4L/mol	1.47 10^4L/mol	320	4.69 10^4L/mol	1.43 10^13L/mol.s	Active	Active	Active	2.1 10^13L/mol.s	Active	12.4 10^4L/mol	2.29 10^4L/mol	3.34 10^4L/mol	Active	2.95 10^13L/mol.s	87	Active	1900
COc1ccc2c(=O)c(-c3ccc(OC)c(OC)c3)coc2c1	–	–	–	–	–	–	–	–	–	–	–	–	–	–	–	360	–	–
